Data published in article PMC4714678 (Cancer Science, 2015).
No end group written: not given here.

Key:
HUVEC = test: Fluorescence visualization for entry of peptides; type: cell-based, human; details: 25 μg/mL FITC‐conjugated peptide, 3 h, fixed, DAPI
How it was run: (§1)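 Test peptide FITC-conjugated, or FITC-TAT cell-penetrating peptide, each at 25 μg/mL, applied for 3 h. HUVEC were isolated in-house. BGC-823, PG and HT-29 were grown in RPMI-1640 with 10% FBS at 37°C in 5% CO2. Cells were then fixed in 4% paraformaldehyde, permeabilized with 0.1% NP-40 in PBS, nuclei stained with DAPI (5 ng/mL), washed three times in PBS, and imaged by confocal microscopy.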

[1] = test system: cancer cells (BGC‐823, PG and HT‐29); test: Fluorescence visualization for entry of peptides; type: cell-based, human; details: BGC‐823, PG and HT‐29 cells, 25 μg/mL FITC‐conjugated peptide, 3 h, fixed, DAPI
How it was run: as §1

[2] = previous studies; cited from earlier work
[3] = test system: subintestinal vein vessels (SIV) of zebrafish; test: Transgenic zebrafish embryo angiogenesis assay; type: in vivo; details: doses of the angiogenesis test
[4] = Pre‐clinical toxicology study; type: in vivo, mouse, rat and monkey

N=C(N)NCCC[C@H](NC(=O)CNC(=S)Nc1ccc2c(c1)C(=O)OC21c2ccc(O)cc2Oc2cc(O)ccc21)C(=O)N[C@@H](CCCCN)C(=O)N[C@@H](CCCCN)C(=O)N[C@@H](CCCNC(=N)N)C(=O)N[C@@H](CCCNC(=N)N)C(=O)N[C@@H](CCC(N)=O)C(=O)N[C@@H](CCCNC(=N)N)C(=O)N[C@@H](CCCNC(=N)N)C(=O)N[C@@H](CCCNC(=N)N)C(=O)NCC(=O)N[C@@H](Cc1ccc(O)cc1)C(=O)O [FITC‐labeled TAT peptide]
entry into cells (confocal fluorescence) (HUVEC): entered | entry into cells (confocal fluorescence) [1]: entered

ADSGEGDFLAEGGGVR [FpA]
anti‐angiogenesis activity of synthetic peptide [2]: inactive

ADSGEGDFLAEGGGVRGPRVVERH [alphastatin]
anti‐angiogenesis activity of synthetic peptide [2]: showed anti‐angiogenesis activity

DSGEGDFLAEGGGVR [fibrinostatin]
toxicity to zebrafish [3]: no tocixity | side effects in toxicology study ([4]; pre‐clinical animal models, GLP standards, data not shown): no observable side effects | margin of safety ([4]; single‐dose acute toxicity testing and repeated‐dose chronic toxicity study in the mouse, rat and monkey): wide margin of safety
